Laboratory results published in ChEMBL document CHEMBL1135647, “New pyridobenzodiazepine derivatives: modifications of the basic side chain differentially modulate binding to dopamine (D(4.2), D(2L)) and serotonin (5-HT(2A)) receptors” (J Med Chem, 2002).

What was measured:
[1] = target: T1, 5-hydroxytryptamine receptor 2A (Rattus norvegicus, UniProt P14842); assay: In vitro binding affinity at 5-hydroxytryptamine 2A receptor in rat cortical membrane; assay type: cell membranes
In short: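 Frontal cortex membranes from female Wistar rats, stored at -80 °C. Incubated 30 min at 37 °C with 1 nM [3H]ketanserin; nonspecific binding with 10 µM methysergide; protein 2 mg/mL final. Filtered on PEI-presoaked GF/C and counted by scintillation. Nine concentrations in triplicate per curve, at least duplicate curves after a 10-6/10^-7 M prescreen. Ki by Cheng-Prusoff.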

D(4) dopamine receptor [2] = target: T2, D(4) dopamine receptor (Homo sapiens, UniProt P21917); assay: (§1) In vitro binding affinity at human cloned Dopamine receptor D4 expressed in Sf9 cell membranes
T2 sequence (P21917 whole entry): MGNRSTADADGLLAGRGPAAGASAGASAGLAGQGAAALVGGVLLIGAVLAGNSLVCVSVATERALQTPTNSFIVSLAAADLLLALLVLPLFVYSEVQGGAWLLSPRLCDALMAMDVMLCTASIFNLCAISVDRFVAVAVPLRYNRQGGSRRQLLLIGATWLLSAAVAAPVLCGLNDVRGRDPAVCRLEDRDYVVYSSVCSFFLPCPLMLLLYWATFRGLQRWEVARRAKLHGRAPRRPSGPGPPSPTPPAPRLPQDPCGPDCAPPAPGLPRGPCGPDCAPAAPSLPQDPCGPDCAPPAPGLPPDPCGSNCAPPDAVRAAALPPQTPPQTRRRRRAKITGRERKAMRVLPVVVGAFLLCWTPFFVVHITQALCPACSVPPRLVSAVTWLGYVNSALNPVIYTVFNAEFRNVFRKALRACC

[3] = target: T3, Adrenergic receptor alpha-1 (Rattus norvegicus, UniProt P15823+P23944+P43140); assay: In vitro binding affinity at Alpha-1 adrenergic receptor in rat cortical tissues
T3 sequence (P15823 whole entry): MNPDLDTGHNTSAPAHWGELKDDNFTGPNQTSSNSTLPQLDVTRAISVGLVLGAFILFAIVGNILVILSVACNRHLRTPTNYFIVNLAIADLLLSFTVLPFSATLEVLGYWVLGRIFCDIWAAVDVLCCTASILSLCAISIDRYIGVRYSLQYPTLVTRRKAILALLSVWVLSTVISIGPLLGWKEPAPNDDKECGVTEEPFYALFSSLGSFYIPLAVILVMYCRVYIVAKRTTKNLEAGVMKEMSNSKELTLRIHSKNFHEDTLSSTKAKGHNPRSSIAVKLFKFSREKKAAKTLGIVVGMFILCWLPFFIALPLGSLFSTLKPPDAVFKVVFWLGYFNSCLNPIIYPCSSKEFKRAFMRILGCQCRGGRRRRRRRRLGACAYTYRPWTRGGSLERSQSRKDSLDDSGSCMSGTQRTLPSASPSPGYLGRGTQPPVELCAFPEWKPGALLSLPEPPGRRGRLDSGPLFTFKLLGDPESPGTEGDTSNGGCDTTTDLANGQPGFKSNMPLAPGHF
T3 sequence (P23944 whole entry): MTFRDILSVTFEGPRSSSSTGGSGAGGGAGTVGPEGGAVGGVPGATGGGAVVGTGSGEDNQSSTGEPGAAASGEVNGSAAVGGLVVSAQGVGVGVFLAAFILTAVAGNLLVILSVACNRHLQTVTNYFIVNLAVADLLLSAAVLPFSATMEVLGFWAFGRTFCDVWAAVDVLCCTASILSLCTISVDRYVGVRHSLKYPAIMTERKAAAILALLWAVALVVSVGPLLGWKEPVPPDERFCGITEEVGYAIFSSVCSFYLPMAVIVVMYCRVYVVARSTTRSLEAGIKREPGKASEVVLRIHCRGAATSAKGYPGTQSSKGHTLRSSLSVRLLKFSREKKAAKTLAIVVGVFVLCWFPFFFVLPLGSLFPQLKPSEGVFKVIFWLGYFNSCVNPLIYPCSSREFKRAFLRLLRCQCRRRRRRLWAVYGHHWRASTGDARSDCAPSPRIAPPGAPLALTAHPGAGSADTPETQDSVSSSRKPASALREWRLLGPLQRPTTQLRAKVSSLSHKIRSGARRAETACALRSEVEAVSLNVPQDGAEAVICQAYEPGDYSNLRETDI
T3 sequence (P43140 whole entry): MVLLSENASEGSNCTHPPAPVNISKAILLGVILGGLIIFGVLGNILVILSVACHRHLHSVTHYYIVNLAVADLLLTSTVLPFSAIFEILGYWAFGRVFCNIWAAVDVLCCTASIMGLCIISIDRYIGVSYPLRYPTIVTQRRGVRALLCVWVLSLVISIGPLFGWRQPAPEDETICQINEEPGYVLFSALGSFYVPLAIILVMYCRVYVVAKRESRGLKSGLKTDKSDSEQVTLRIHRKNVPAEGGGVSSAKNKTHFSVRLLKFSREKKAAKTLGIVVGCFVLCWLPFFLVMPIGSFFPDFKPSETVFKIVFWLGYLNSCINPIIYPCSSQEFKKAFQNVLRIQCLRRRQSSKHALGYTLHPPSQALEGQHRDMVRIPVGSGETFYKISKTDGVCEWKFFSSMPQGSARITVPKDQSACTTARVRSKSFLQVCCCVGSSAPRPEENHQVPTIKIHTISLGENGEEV

[4] = target: T1, 5-hydroxytryptamine receptor 2A; assay: In vitro binding affinity at serotonin 5-hydroxytryptamine 2A receptor in rat cortical membrane; assay type: cell membranes
D(4) dopamine receptor [5] = target: T2, D(4) dopamine receptor; assay: as §1; remark: listed apart in the source
In short: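 Sf9 membranes expressing human cloned D4.2, in 50 mM Tris-HCl pH 7.4 with 5 mM MgCl2, 5 mM EDTA, 5 mM KCl and 1.5 mM CaCl2. […] Filtration on GF/C. Six to nine concentrations in duplicate. Ki by Cheng-Prusoff.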

Mus musculus [6] = assay: Percentage of total immobility time after an intraperitoneal dose of 8 (mg/kg) in porsolt's test in mice; assay type: functional
Rattus norvegicus [7] = assay: Compound was evaluated in paw test for the forelimb retraction in rat at effective dose of 20 (mg/kg); assay type: functional
Mus musculus [8] = assay: Percentage of total immobility time after an intraperitoneal dose of 16 (mg/kg) in porsolt's test in mice; assay type: functional
Rattus norvegicus [9] = species on record: Rattus norvegicus; assay: Compound was evaluated in paw test for the hindlimb retraction in rat
Mus musculus [10] = assay: Percentage of total immobility time after an intraperitoneal dose of 4 (mg/kg) in porsolt's test in mice; assay type: functional
Mus musculus [11] = assay: Percentage of total immobility time after an intraperitoneal dose of 8 (mg/kg) in porsolt's test; assay type: functional
In short: (§2)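 Forced swimming (Porsolt) test in mice, with the compound given i.p. Immobility time was expressed as a percentage of the total immobility time of vehicle-treated animals. Significance was assessed against saline by Mann-Whitney U test, or against vehicle by analysis of variance with post hoc tests.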

Mus musculus [12] = assay: Percentage of total immobility time after an intraperitoneal dose of 16 (mg/kg) in porsolt's test; assay type: functional; in short: as §2
Mus musculus [13] = assay: Percentage of total immobility time after an intraperitoneal dose of 4 (mg/kg) in porsolt's test; assay type: functional; in short: as §2
Rattus norvegicus [14] = assay: Compound was evaluated in paw test for the hindlimb retraction at effective dose of 5 (mg/kg); assay type: functional
Rattus norvegicus [15] = assay: Compound was evaluated in paw test for the forelimb retraction at effective dose of 20 (mg/kg); assay type: functional
Mus musculus [16] = assay: Percentage of total immobility time after an intraperitoneal dose of 7.5 (mg/kg) in porsolt's test; assay type: functional
Mus musculus [17] = assay: Percentage of total immobility time after an intraperitoneal dose of 15 (mg/kg) in porsolt's test
Mus musculus [18] = assay: Percentage of total immobility time after an intraperitoneal dose of 30 (mg/kg) in porsolt's test; assay type: functional

T1 sequence (P14842 whole entry): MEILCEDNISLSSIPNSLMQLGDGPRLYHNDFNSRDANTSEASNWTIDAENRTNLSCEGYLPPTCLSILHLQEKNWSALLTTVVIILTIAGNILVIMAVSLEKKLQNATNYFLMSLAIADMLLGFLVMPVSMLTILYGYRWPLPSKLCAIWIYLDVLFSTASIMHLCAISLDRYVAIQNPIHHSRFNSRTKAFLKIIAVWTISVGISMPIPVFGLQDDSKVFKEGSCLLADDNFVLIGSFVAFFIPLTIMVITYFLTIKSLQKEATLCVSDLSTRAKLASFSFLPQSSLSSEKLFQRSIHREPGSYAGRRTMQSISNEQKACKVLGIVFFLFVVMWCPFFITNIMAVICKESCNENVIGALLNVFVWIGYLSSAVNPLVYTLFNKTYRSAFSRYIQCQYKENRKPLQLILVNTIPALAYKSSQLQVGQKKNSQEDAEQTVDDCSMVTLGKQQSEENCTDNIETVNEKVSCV

Row | Compound | Ki [1] [µM] | Ki (D(4) dopamine receptor [2]) [µM] | Ki [3] [µM] | also measured
1 | Clc1ccc2c(c1)C(NCCN1CCCC1)=Nc1cccnc1N2 | 0.25 | 0.341 | – | –
2 | Clc1ccc2c(c1)C(N1CCN(Cc3ccccc3)CC1)=Nc1cccnc1N2 | > 1 | 0.109 | > 1 | –
3 | Clc1ccc2c(c1)C(NCCc1ccccn1)=Nc1cccnc1N2 | – | > 1 | > 1 | –
4 | CN1CCCN(C2=Nc3cccnc3Nc3ccc(Cl)cc32)CC1 | – | 0.163 | > 1 | Ki [4]: 0.164 µM
5 | Clc1ccc2c(c1)C(NC1CC3CCC(C1)N3Cc1ccccc1)=Nc1cccnc1N2 (stereo not given) | 0.036 | – | – | –
6 | Clc1ccc2c(c1)C(N1CCN(C3CCCCC3)CC1)=Nc1cccnc1N2 | 0.034 | 0.048 | – | –
7 | Cc1ccc2c(c1)C(NC1CC3CCC(C1)N3Cc1ccccc1)=Nc1cccnc1N2 (stereo not given) | 0.034 | 0.131 | – | –
8 | Cc1ccc2c(c1)C(N1CCN(C3CCCCC3)CC1)=Nc1cccnc1N2 | 0.033 | 0.084 | – | –
9 | Cc1ccc2c(c1)C(N1CCN(c3cccc(C(F)(F)F)c3)CC1)=Nc1cccnc1N2 | > 1 | > 1 | > 1 | –
10 | Cc1ccc2c(c1)C(N1CCN(c3cccc(Cl)c3)CC1)=Nc1cccnc1N2 | > 1 | > 1 | > 1 | –
11 | Cc1ccc2c(c1)C(N1CCN(Cc3ccccc3)CC1)=Nc1cccnc1N2 | > 1 | 0.183 | > 1 | –
12 | Cc1ccc2c(c1)C(NCCN(C)C)=Nc1cccnc1N2 | 0.15 | > 1 | > 1 | –
13 | Cc1ccc2c(c1)C(N1CCN(c3ccccc3)CC1)=Nc1cccnc1N2 | > 1 | – | > 1 | Ki (D(4) dopamine receptor [5]): > 1 µM
14 | Cc1ccc2c(c1)C(NCCc1ccccn1)=Nc1cccnc1N2 | – | > 1 | – | –
15 | Clc1ccc2c(c1)C(NC1CCN(Cc3ccccc3)CC1)=Nc1cccnc1N2 | 0.081 | 0.089 | 0.163 | –
16 | Cc1ccc2c(c1)C(NCCCN(C)C)=Nc1cccnc1N2 | > 1 | > 1 | > 1 | –
17 | Clc1ccc2c(c1)C(N1CCN(c3ccccc3)CC1)=Nc1cccnc1N2 | > 1 | > 1 | > 1 | –
18 | Cc1ccc2c(c1)C(NC1CCN(C)CC1)=Nc1cccnc1N2 | 0.132 | 0.51 | 0.018 | –

Row | Compound | Ki [1] [µM] | Ki (D(4) dopamine receptor [2]) [µM] | Ki [3] [µM] | also measured
19 | Cc1ccc2c(c1)C(NCCC1CCCN1C)=Nc1cccnc1N2 (stereo not given) | > 1 | > 1 | – | –
20 | CN1CCC(NC2=Nc3cccnc3Nc3ccc(Cl)cc32)CC1 | 0.123 | 0.393 | – | –
21 | Cc1ccc2c(c1)C(N1CCCN(C)CC1)=Nc1cccnc1N2 | 0.303 | 0.356 | – | –
22 | FC(F)(F)c1cccc(N2CCN(C3=Nc4cccnc4Nc4ccc(Cl)cc43)CC2)c1 | > 1 | > 1 | > 1 | –
23 | Clc1cccc(N2CCN(C3=Nc4cccnc4Nc4ccc(Cl)cc43)CC2)c1 | > 1 | > 1 | – | –
24 | Clc1ccc2c(c1)C(NCCN1CCCCC1)=Nc1cccnc1N2 | 0.357 | > 1 | 0.063 | –
25 | Cc1ccc2c(c1)C(NCCN1CCOCC1)=Nc1cccnc1N2 | > 1 | > 1 | – | –
26 | Cc1ccc2c(c1)C(NC1CCN(Cc3ccccc3)CC1)=Nc1cccnc1N2 | 0.048 | 0.046 | 0.1 | –
27 | Cc1ccc2c(c1)C(N1CCN(CCc3ccccc3)CC1)=Nc1cccnc1N2 | 0.036 | 0.037 | 0.172 | –
28 | CN(C)CCCNC1=Nc2cccnc2Nc2ccc(Cl)cc21 | – | > 1 | > 1 | –
29 | Clc1ccc2c(c1)C(NCCN1CCOCC1)=Nc1cccnc1N2 | – | > 1 | > 1 | –
30 | Clc1ccc2c(c1)C(N1CCN(CCc3ccccc3)CC1)=Nc1cccnc1N2 | 0.103 | 0.04 | 0.367 | Immobility (Mus musculus [6]): 36%; Retraction time (Rattus norvegicus [7]): 1 s; Immobility (Mus musculus [8]): 49%; Retraction time (Rattus norvegicus [9]): 2.5 s; Immobility (Mus musculus [10]): 52%
31 | Cc1ccc2c(c1)C(N1CCN(C)CC1)=Nc1cccnc1N2 | – | 0.036 | 0.108 | Ki [4]: 0.037 µM
32 | CN1CCN(C2=Nc3cccnc3Nc3ccc(Cl)cc32)CC1 | – | 0.024 | 0.079 | Ki [4]: 0.035 µM
33 | CN1CCN(C2=Nc3cc(Cl)ccc3Nc3ccccc32)CC1 [CLOZAPINE] | – | – | – | Retraction time (Rattus norvegicus [7]): 1.1 s; Immobility (Mus musculus [11]): 103%; Immobility (Mus musculus [12]): 139%; Immobility (Mus musculus [13]): 95%; Retraction time (Rattus norvegicus [14]): 30 s
34 | O=C(CCCN1CCC(O)(c2ccc(Cl)cc2)CC1)c1ccc(F)cc1 [HALOPERIDOL] | – | – | – | Retraction time (Rattus norvegicus [15]): 22.5 s; Retraction time (Rattus norvegicus [14]): 30 s
35 | CN(C)CCCN1c2ccccc2CCc2ccccc21 [IMIPRAMINE] | – | – | – | Immobility (Mus musculus [16]): 98%; Immobility (Mus musculus [17]): 45%; Immobility (Mus musculus [18]): 70%
